Results as given in ChEMBL document CHEMBL1156017, “alpha-Tocopheryl succinate as a scaffold to develop potent inhibitors of breast cancer cell adhesion” (J Med Chem, 2009).
Calls of active or inactive are those of the source. The calls are words filed in the database; no cut-off is given here.

What was measured:
4T1 [1] = assay: Inhibition of mouse 4T1 cells metastasis at 5 uM after 30 mins by Boyden chamber assay; format: functional, cell-based
Outline: (§1)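 Transwell migration (12-μm pore). 5 × 10^4 cells in 0.2% FBS RPMI with agent in the upper insert for 30 min at 37°C, then moved to a well with 10% FBS RPMI for 24 h. Crystal violet stained. Migrated and non-migrated cells eluted with methanol separately, A570 read. % migration computed after background subtraction, expressed relative to vehicle (100%).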

[2] = Cytotoxicity against human MCF10A cells after 24 hrs by MTT assay; format: cell-based, MCF-10A; details: for Activity: human, mcf-10a; for IC50: Homo sapiens, MCF-10A
Outline: (§2)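 MTT viability, six replicates. Cells seeded at 6000 per well in 10% FBS RPMI 1640 for 24 h, then exposed to agents at the indicated concentrations in 2% FBS RPMI 1640. DMSO-matched vehicle controls. MTT at 0.5 mg/ml in 10% FBS medium for 2 h at 37°C. Formazan dissolved in DMSO, A570 read.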

[3] = target: Focal adhesion kinase 1 (Mus musculus) (UniProt P34152); assay: Induction of FAK degradation in mouse 4T1 cells at 5 uM after 1 hr by Western blotting; format: cell-based
4T1 [4] = assay: Effect on actin cytoskeletal structure in mouse 4T1 cells assessed as increase in accumulation of small vesicles surrounding nucleus and endoplasmic reticulum at 10 uM after 4 hrs by immunocytochemistry relative to DMSO; format: functional, cell-based
SK-BR-3 [5] = assay: Inhibition of human SK-BR-3 cells adhesion to gelatinous matrix protein-coated surface after 60 mins by ELISA; format: functional, cell-based
Outline: (§3)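 Wells coated with 12% (v/v) Matrigel for 1 h at 37°C, washed with 0.1% BSA RPMI, then blocked 60 min with 0.5% BSA RPMI. Cells pretreated with agents for 60 min at 37°C, then seeded at 2 × 10^4/well and allowed to adhere 30 min. Washed, formalin fixed, crystal violet stained, solubilized in 2% SDS, absorbance at 570 nm. Ratios compare IC50 values across cell lines.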

4T1 [6] = assay: Cytotoxicity against mouse 4T1 cells after 24 hrs by MTT assay; format: cell-based; details: for IC50: Mus musculus, 4T1, 24 h; for Activity: mouse, 4t1, 24 h; outline: as §2
4T1 [7] = assay: Inhibition of mouse 4T1 cells adhesion to gelatinous matrix protein-coated surface after 60 mins by ELISA; format: functional, cell-based; details: for IC50: 4T1, 1 h
4T1 [8] = assay: Effect on actin cytoskeletal structure in mouse 4T1 cells assessed as impairment of lamellipodia formation at 10 uM after 4 hrs by immunocytochemistry; format: functional, cell-based
4T1 [9] = assay: Effect on actin cytoskeletal structure in mouse 4T1 cells assessed as rapid dissolution of actin stress fibers at 10 uM after 4 hrs by immunocytochemistry; format: functional, cell-based
4T1 [10] = assay: Effect on actin cytoskeletal structure in mouse 4T1 cells assessed as rapid dissolution of F-actin fiber-associated reduction in fluorescent intensity at 10 uM after 4 hrs by immunocytochemistry relative to DMSO; format: functional; set-up: scale not given: the % may be the effect or the level left
MCF7 [11] = assay: Inhibition of human MCF7 cells adhesion to gelatinous matrix protein-coated surface after 60 mins by ELISA; format: functional, cell-based; outline: as §3
4T1 [12] = assay: Inhibition of mouse 4T1 cells adhesion to collagen 4 at 0.5 to => 1 uM after 60 mins by ELISA; format: functional, cell-based
Outline: (§4)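 Wells coated 1 h at 37°C with 2 μg/ml vitronectin or 10 μg/ml collagen IV, fibronectin or laminin. Washed with 0.1% BSA RPMI, blocked 60 min with 0.5% BSA RPMI. 4T1 cells pretreated with agents for 60 min at 37°C, then 2 × 10^4 cells/well allowed to adhere 30 min. Nonadherent cells washed off. Formalin fixed, 0.5% crystal violet stained, dissolved in 2% SDS, A570 read.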

4T1 [13] = assay: Effect on actin cytoskeletal structure in mouse 4T1 cells assessed as rapid loss of F-actin fiber-associated detachment from neighbouring cells at 5 uM after 4 hrs by immunocytochemistry; format: functional, cell-based
MCF7 [14] = assay: Ratio of IC50 for inhibition of human MCF7 cells adhesion to gelatinous matrix protein-coated surface to IC50 for mouse 4T1 cells adhesion to gelatinous matrix protein-coated surface; format: functional; outline: as §3
[15] = target: Focal adhesion kinase 1 (Mus musculus) (UniProt P34152); assay: Induction of FAK degradation in mouse 4T1 cells at 5 uM after 1 hr by Western blotting
4T1 [16] = assay: Inhibition of mouse 4T1 cells adhesion to vitronectin at 0.5 to => 1 uM after 60 mins by ELISA; format: functional, cell-based; outline: as §4
4T1 [17] = assay: Effect on actin cytoskeletal structure in mouse 4T1 cells assessed as rapid dissolution of F-actin fiber-associated reduction in fluorescent intensity at 5 uM after 4 hrs by immunocytochemistry relative to DMSO; format: functional; set-up: scale not given: the % may be the effect or the level left
4T1 [18] = assay: Inhibition of mouse 4T1 cells adhesion to fibronectin at 0.5 to => 1 uM after 60 mins by ELISA; format: functional, cell-based; outline: as §4
4T1 [19] = assay: Inhibition of mouse 4T1 cells adhesion to vitronectin at after 60 mins by ELISA; format: functional, cell-based; outline: as §4
SK-BR-3 [20] = assay: Ratio of IC50 for inhibition of human SK-BR-3 cells adhesion to gelatinous matrix protein-coated surface to IC50 for mouse 4T1 cells adhesion to gelatinous matrix protein-coated surface; format: functional; outline: as §3
4T1 [21] = assay: Effect on actin cytoskeletal structure in mouse 4T1 cells assessed as rapid dissolution of actin stress fibers at 5 uM after 4 hrs by immunocytochemistry; format: functional, cell-based
4T1 [22] = assay: Effect on actin cytoskeletal structure in mouse 4T1 cells assessed as impairment of lamellipodia formation at 5 uM after 4 hrs by immunocytochemistry; format: functional, cell-based
4T1 [23] = assay: Inhibition of mouse 4T1 cells adhesion to laminin at 0.5 to => 1 uM after 60 mins by ELISA; format: functional, cell-based; outline: as §4
4T1 [24] = assay: Inhibition of mouse 4T1 cells adhesion to laminin at after 60 mins by ELISA; format: functional, cell-based; outline: as §4
4T1 [25] = assay: Effect on actin cytoskeletal structure in mouse 4T1 cells assessed as increase in accumulation of small vesicles surrounding nucleus and endoplasmic reticulum at 5 uM after 4 hrs by immunocytochemistry relative to DMSO; format: functional, cell-based
4T1 [26] = assay: Inhibition of mouse 4T1 cells adhesion to collagen 4 at after 60 mins by ELISA; format: functional, cell-based; outline: as §4
4T1 [27] = assay: Inhibition of mouse 4T1 cells adhesion to fibronectin at after 60 mins by ELISA; format: functional, cell-based; outline: as §4
SK-BR-3 [28] = assay: Inhibition of human SK-BR-3 cells adhesion to gelatinous matrix protein-coated surface at 100 uM after 60 mins by ELISA; format: functional, cell-based; outline: as §3
4T1 [29] = assay: Inhibition of mouse 4T1 cells adhesion to fibronectin at 5 to 100 uM after 60 mins by ELISA; format: functional, cell-based; outline: as §4
4T1 [30] = assay: Inhibition of mouse 4T1 cells adhesion to laminin at 5 to 100 uM after 60 mins by ELISA; format: functional, cell-based; outline: as §4
MCF7 [31] = assay: Inhibition of human MCF7 cells adhesion to gelatinous matrix protein-coated surface at 100 uM after 60 mins by ELISA; format: functional, cell-based; outline: as §3
4T1 [32] = assay: Inhibition of mouse 4T1 cells adhesion to collagen 4 at 5 to 100 uM after 60 mins by ELISA; format: functional, cell-based; outline: as §4
4T1 [33] = assay: Inhibition of mouse 4T1 cells adhesion to vitronectin at 5 to 100 uM after 60 mins by ELISA; format: functional, cell-based; outline: as §4
4T1 [34] = assay: Inhibition of mouse 4T1 cells adhesion to gelatinous matrix protein-coated surface at 10 uM after 60 mins by ELISA; format: functional; details: 4T1, 1 h
4T1 [35] = assay: Inhibition of mouse 4T1 cells metastasis at 50 uM after 30 mins by Boyden chamber assay; format: functional, cell-based; outline: as §1
4T1 [36] = assay: Effect on actin cytoskeletal structure in mouse 4T1 cells assessed as rapid dissolution of actin stress fibers at 50 uM after 4 hrs by immunocytochemistry; format: functional, cell-based
4T1 [37] = assay: Effect on actin cytoskeletal structure in mouse 4T1 cells assessed as rapid loss of F-actin fiber-associated detachment from neighbouring cells at 10 uM after 4 hrs by immunocytochemistry; format: functional, cell-based

Chain of Focal adhesion kinase 1 (Mus musculus) (P34152 whole entry): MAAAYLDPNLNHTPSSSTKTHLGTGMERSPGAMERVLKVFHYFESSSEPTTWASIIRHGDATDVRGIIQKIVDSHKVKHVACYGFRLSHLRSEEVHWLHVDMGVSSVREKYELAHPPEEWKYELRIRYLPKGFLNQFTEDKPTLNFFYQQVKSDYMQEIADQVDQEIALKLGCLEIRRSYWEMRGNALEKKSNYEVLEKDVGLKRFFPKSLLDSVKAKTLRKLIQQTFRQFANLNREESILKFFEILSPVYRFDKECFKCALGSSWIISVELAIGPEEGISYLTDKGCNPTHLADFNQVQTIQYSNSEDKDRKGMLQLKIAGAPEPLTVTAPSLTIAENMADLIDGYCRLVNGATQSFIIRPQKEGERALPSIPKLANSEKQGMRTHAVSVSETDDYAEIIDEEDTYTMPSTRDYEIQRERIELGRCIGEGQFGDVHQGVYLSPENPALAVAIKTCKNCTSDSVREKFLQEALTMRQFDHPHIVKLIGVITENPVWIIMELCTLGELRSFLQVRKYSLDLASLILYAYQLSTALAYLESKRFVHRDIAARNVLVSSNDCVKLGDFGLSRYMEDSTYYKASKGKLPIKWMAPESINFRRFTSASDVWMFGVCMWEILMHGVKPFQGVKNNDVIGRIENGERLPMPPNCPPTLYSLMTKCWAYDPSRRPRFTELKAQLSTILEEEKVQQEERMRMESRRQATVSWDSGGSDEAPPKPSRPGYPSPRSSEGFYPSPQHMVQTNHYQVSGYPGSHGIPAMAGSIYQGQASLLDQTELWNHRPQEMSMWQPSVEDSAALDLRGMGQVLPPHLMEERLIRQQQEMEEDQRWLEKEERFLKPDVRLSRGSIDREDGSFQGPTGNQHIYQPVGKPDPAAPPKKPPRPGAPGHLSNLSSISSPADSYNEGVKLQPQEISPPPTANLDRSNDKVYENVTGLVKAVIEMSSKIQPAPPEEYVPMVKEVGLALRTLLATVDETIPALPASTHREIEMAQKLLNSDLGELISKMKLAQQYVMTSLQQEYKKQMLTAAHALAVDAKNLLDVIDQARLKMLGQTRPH

SMILES	inhibition (4T1 [1])	Activity [2]	Activity [3]	inhibition (SK-BR-3 [5])	IC50 (4T1 [6]) [µM]	Activity (4T1 [6])	inhibition (4T1 [7])	IC50 (4T1 [7]) [µM]	inhibition (MCF7 [11])	IC50 [2] [µM]	other results
Cc1c(C)c2c(c(C)c1OCC(=O)O)CC[C@](C)(CCCC(C)CCCC(C)C)O2 (stereo partly drawn)	Active	Dose-dependent effect	Active	Dose-dependent effect	> 10	Dose-dependent effect	Dose-dependent effect	2	Dose-dependent effect		Activity (4T1 [4]): Active; Activity (4T1 [8]): Active; Activity (4T1 [9]): Active; Activity (4T1 [10]): 70%
Cc1c(C)c2c(c(C)c1OCC(=O)O)CC[C@](C)(/C=C/CC(C)CCCC(C)C)O2 (stereo partly drawn)	Active	Dose-dependent effect		Dose-dependent effect	> 10	Dose-dependent effect	Dose-dependent effect	0.6	Dose-dependent effect	23	inhibition (4T1 [12]): Active; Activity (4T1 [13]): Active; Ratio IC50 (MCF7 [14]): 3.3; Activity [15]: Active; inhibition (4T1 [16]): Active; Activity (4T1 [17]): 84%; inhibition (4T1 [18]): Active; inhibition (4T1 [19]): Dose-dependent effect; Ratio IC50 (SK-BR-3 [20]): 3.3; Activity (4T1 [21]): Active; IC50 (SK-BR-3 [5]; SK-BR-3, 1 h): 2 µM; Activity (4T1 [22]): Active; inhibition (4T1 [23]): Active; inhibition (4T1 [24]): Dose-dependent effect; Activity (4T1 [25]): Active; inhibition (4T1 [26]): Dose-dependent effect; IC50 (MCF7 [11]; MCF7, 1 h): 2 µM; inhibition (4T1 [27]): Dose-dependent effect
Cc1c(C)c2c(c(C)c1OC(=O)CCC(=O)O)CC[C@@](C)(CCC[C@H](C)CCC[C@H](C)CCCC(C)C)O2 [(+)-ALPHA-TOCOPHERYL SUCCINATE]			inactive	Dose-dependent effect			Dose-dependent effect	10			inhibition (SK-BR-3 [28]): inactive; inhibition (4T1 [29]): Active; inhibition (4T1 [30]): Active; inhibition (MCF7 [31]): inactive; inhibition (4T1 [32]): Active; inhibition (4T1 [33]): Active; inhibition at 10 µM (4T1 [34]): 50%; inhibition (4T1 [35]): inactive; Activity (4T1 [36]): inactive; Activity (4T1 [37]): inactive
Cc1c(C)c2c(c(C)c1OC(=O)CCC(=O)O)CC[C@](C)(CCCC(C)CCCC(C)C)O2 (stereo partly drawn)	inactive	Dose-dependent effect	inactive	Dose-dependent effect	> 10	Dose-dependent effect	Dose-dependent effect	2.5	Dose-dependent effect		
Cc1c(C)c2c(c(C)c1OC(=O)CCC(=O)O)CC[C@](C)(/C=C/CC(C)CCCC(C)C)O2 (stereo partly drawn)	Active	Dose-dependent effect	Active	Dose-dependent effect	> 10	Dose-dependent effect	Dose-dependent effect	1.3	Dose-dependent effect	23	
